Experimental data published in article PMC3166448 (Urology, 2011).
“Also recorded” adds a separate entry of the source. Counter-ions that a name gives are not always drawn.

How the values were obtained:
[1] = system: castration-resistant prostate cancer (CRPC); settings: cited from earlier work
[2] = cited from earlier work
[3] = Plasma pharmacokinetics after first IPI-504 dose; assay type: in vivo, human; settings: for Time of peak plasma concentration: relative to the 30-minute infusion
[4] = system: androgen-dependent and androgen-independent prostate cancer xenografts; settings: 3 (Solit et al); cited from earlier work
[5] = 17-AAG: ref 5; IPI-504: ref 6; cited from earlier work
[6] = system: cytochrome P450 3A4 (CYP3A4); settings: in vitro; cited from earlier work
[7] = twice-weekly; cited from earlier work
[8] = system: castration-resistant prostate cancer (CRPC); assay: Phase 2 trial: PSA response / antitumor outcome; assay type: in vivo, human
How it was run: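 Adults (>18 years) with progressive CRPC (two serial PSA rises or progressive radiographic metastases, serum testosterone < 50 […]). Group A was chemotherapy-naïve; Group B had radiographic metastases, progression on or intolerance to docetaxel, and ≤3 prior chemotherapy regimens. Test compound 400 mg/m2 given as a 30-min IV infusion on days 1, 4, 8 and 11 of 21-day cycles; later continuation allowed at 300 mg/m2.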

[9] = system: patients with castration-resistant prostate cancer (CRPC); assay: Phase 2 trial: treatment-emergent adverse events; assay type: in vivo, human
[10] = plasma after first IPI-504 dose 400 mg/m^2 iv
[11] = Grade ≥ 3, N=19, IPI-504 400 mg/m^2 iv
[12] = TEAE in > 25% of study population, N=19
[13] = any grade, N=19, IPI-504 400 mg/m^2 iv
[14] = of the 19 patients enrolled and treated

Q: Which “Antitumor activity in clinical trials in patients with CRPC” value [1] does the source give for `C=CCNC1=C2C[C@@H](C)C[C@H](OC)[C@H](O)[C@@H](C)/C=C(\C)[C@H](OC(N)=O)[C@@H](OC)/C=C\C=C(/C)C(=O)NC(=CC1=O)C2=O` [17-AAG, 17-allylamine-17-demethoxygeldanamycin, reference compound] here?
A: negligible antitumor activity

Q: And the “Hepatotoxicity in phase I trials” value [2]?
A: dose limiting toxicity

Q: And the “Mean AUC0-∞” value [3, 10]?
A: 9,847 ng*hr/mL

Q: What about the “mean T1/2” value [3, 10] of the same compound?
A: 1.4 h

Q: And the “Time of peak plasma concentration” value [3]?
A: at the end of the infusion

Q: What about the “Growth of prostate cancer xenografts” value [4] of the same compound?
A: dose-dependent growth inhibition

Q: What does the source list for `CO[C@H]1/C=C/C=C(\C)C(=O)NC2=CC(=O)C(N)=C(C[C@@H](C)C[C@H](OC)[C@H](O)[C@@H](C)/C=C(\C)[C@@H]1OC(N)=O)C2=O` [17-AG]?
A: mean T1/2 [3, 10]: 5.2 h; Time of peak plasma concentration [3]: ranging from the end of the infusion to 1.5 hours post-infusion; Share of the total measured exposure ([3]; sum of IPI-504, 17-AAG and 17-AG without adjustment for molecular weight): approximately 68%

Q: Which Solubility [5] does the source give for `C=CCNc1c(O)cc2c(O)c1C[C@@H](C)C[C@H](OC)[C@H](O)[C@@H](C)/C=C(\C)[C@H](OC(N)=O)[C@@H](OC)/C=C\C=C(/C)C(=O)N2` [IPI-504, retaspimycin hydrochloride] here?
A: water-soluble

Q: What about the “Involvement of CYP3A4 in metabolism” value [6] of the same compound?
A: involved in the metabolism

Q: What about the “Maximum tolerated dose as a single agent” value [7] of the same compound?
A: ≥ 400 mg/m^2

Q: What about the “Patients achieving ≥ 50% post-treatment decline in PSA (PSA response)” value ([8]; Groups A and B, N=19) of the same compound?
A: No PSA responses; also recorded: No patients

Q: What about the “PSA decline from baseline in one patient” value ([8]; one Group A (chemotherapy-naïve) patient) of the same compound?
A: 48%

Q: And the “Time on treatment of the patient with PSA decline” value ([8]; one Group A patient)?
A: 9 cycles

Q: And the “Time on study until discontinuation due to disease progression” value ([8]; one Group A patient, after the interim analysis)?
A: approximately 2 years

Q: And the Overall antitumor activity ([8]; single agent, 400 mg/m^2)?
A: minimal effect on PSA or tumor burden; also recorded: negligible antitumor activity

Q: What about the AUC ([3]; human, in vivo, 400 mg/m^2) of the same compound?
A: 26400 ng·h/mL

Q: What about the AUC(0-inf) ([3]; human, in vivo, iv, 400 mg/m2) of the same compound?
A: 11700 ng·h/mL

Q: What about the “Time of peak plasma concentration” value [3] of the same compound?
A: at the end of the infusion

Q: And the “Grade 3 AST elevation in the patient who died of hepatic failure” value ([9]; 1 day before hepatic failure, at study drug administration)?
A: 339 U/L

Q: What about the “AST elevation (Grade 4) in the second patient” value ([9]; Cycle 1, Dose 2, from 32 U/L at baseline) of the same compound?
A: 863 U/L

Q: And the “ALT elevation (Grade 3) in the second patient” value ([9]; Cycle 1, Dose 2, from a normal baseline level)?
A: 659 U/L

Q: What about the “AST elevation (Grade 3) in one patient” value ([9]; Cycle 2, Dose 3, prompted study drug discontinuation, returned to normal 4 days later) of the same compound?
A: 397 U/L

Q: And the “ALT Increased, patients with TEAE (Grade ≥ 3)” value [9, 11]?
A: 1 (5) n (%)

Q: What about the “AST Increased, patients with TEAE (Grade ≥ 3)” value [9, 11] of the same compound?
A: 2 (11) n (%)

Q: And the “Anemia, patients with TEAE (Grade ≥ 3)” value [9, 11]?
A: 1 (5) n (%)

Q: And the “Anorexia, patients with TEAE (Grade ≥ 3)” value [9, 11]?
A: 1 (5) n (%)

Q: What about the “Anxiety, patients with TEAE (Grade ≥ 3)” value [9, 11] of the same compound?
A: 0 n (%)

Q: And the “Arthralgia, patients with TEAE (Grade ≥ 3)” value [9, 11]?
A: 0 n (%)

Q: What about the “Back Pain, patients with TEAE (Grade ≥ 3)” value [9, 11] of the same compound?
A: 1 (5) n (%)

Q: And the “Constipation, patients with TEAE (Grade ≥ 3)” value [9, 11]?
A: 0 n (%)

Q: And the “Dehydration, patients with TEAE (Grade ≥ 3)” value [9, 11]?
A: 3 (16) n (%)

Q: And the “Diarrhea, patients with TEAE (Grade ≥ 3)” value [9, 11]?
A: 1 (5) n (%)

Q: And the “Fatigue, patients with TEAE (Grade ≥ 3)” value [9, 11]?
A: 1 (5) n (%)

Q: What about the “Headache, patients with TEAE (Grade ≥ 3)” value [9, 11] of the same compound?
A: 0 n (%)

Q: And the “Hypokalemia, patients with TEAE (Grade ≥ 3)” value [9, 11]?
A: 0 n (%)

Q: And the “Hyponatremia, patients with TEAE (Grade ≥ 3)” value [9, 11]?
A: 2 (11) n (%)

Q: What about the “Infusion Site Pain, patients with TEAE (Grade ≥ 3)” value [9, 11] of the same compound?
A: 0 n (%)

Q: And the “Musculoskeletal Pain, patients with TEAE (Grade ≥ 3)” value [9, 11]?
A: 0 n (%)

Q: And the “Myalgia, patients with TEAE (Grade ≥ 3)” value [9, 11]?
A: 0 n (%)

Q: What about the “Nausea, patients with TEAE (Grade ≥ 3)” value [9, 11] of the same compound?
A: 1 (5) n (%)

Q: And the “Pain in Extremity, patients with TEAE (Grade ≥ 3)” value [9, 11]?
A: 0 n (%)

Q: What about the “Pneumonia, patients with TEAE (Grade ≥ 3)” value [9, 11] of the same compound?
A: 2 (11) n (%)

Q: And the “Pyrexia, patients with TEAE (Grade ≥ 3)” value [9, 11]?
A: 0 n (%)

Q: What about the “Vomiting, patients with TEAE (Grade ≥ 3)” value [9, 11] of the same compound?
A: 1 (5) n (%)

Q: And the “Anorexia, share of study population” value [9, 12]?
A: 26%

Q: And the “Arthralgia, share of study population” value [9, 12]?
A: 26%

Q: And the “ALT Increased, patients with any TEAE” value [9, 13]?
A: 2 (11) n (%)

Q: What about the “AST Increased, patients with any TEAE” value [9, 13] of the same compound?
A: 2 (11) n (%)

Q: And the “Anemia, patients with any TEAE” value [9, 13]?
A: 4 (21) n (%)

Q: And the “Anorexia, patients with any TEAE” value [9, 13]?
A: 5 (26) n (%)

Q: And the “Anxiety, patients with any TEAE” value [9, 13]?
A: 2 (11) n (%)

Q: What about the “Arthralgia, patients with any TEAE” value [9, 13] of the same compound?
A: 5 (26) n (%)

Q: And the “Back Pain, patients with any TEAE” value [9, 13]?
A: 2 (11) n (%)

Q: And the “Constipation, patients with any TEAE” value [9, 13]?
A: 4 (21) n (%)

Q: What about the “Dehydration, patients with any TEAE” value [9, 13] of the same compound?
A: 4 (21) n (%)

Q: And the “Diarrhea, patients with any TEAE” value [9, 13]?
A: 8 (42) n (%)

Q: What about the “Fatigue, patients with any TEAE” value [9, 13] of the same compound?
A: 6 (32) n (%)

Q: And the “Headache, patients with any TEAE” value [9, 13]?
A: 2 (11) n (%)

Q: What about the “Hypokalemia, patients with any TEAE” value [9, 13] of the same compound?
A: 2 (11) n (%)

Q: What about the “Hyponatremia, patients with any TEAE” value [9, 13] of the same compound?
A: 2 (11) n (%)

Q: What about the “Infusion Site Pain, patients with any TEAE” value [9, 13] of the same compound?
A: 4 (21) n (%)

Q: And the “Musculoskeletal Pain, patients with any TEAE” value [9, 13]?
A: 3 (16) n (%)

Q: What about the “Myalgia, patients with any TEAE” value [9, 13] of the same compound?
A: 3 (16) n (%)

Q: And the “Pain in Extremity, patients with any TEAE” value [9, 13]?
A: 4 (21) n (%)

Q: And the “Pneumonia, patients with any TEAE” value [9, 13]?
A: 2 (11) n (%)

Q: What about the “Pyrexia, patients with any TEAE” value [9, 13] of the same compound?
A: 3 (16) n (%)

Q: And the “Vomiting, patients with any TEAE” value [9, 13]?
A: 4 (21) n (%)

Q: What about the “Nausea, patients with any TEAE” value ([9]; any grade, N=19, IPI-504 400 mg/m^2 iv days 1, 4, 8, 11 of 21-day cycle) of the same compound?
A: 9 (47) n (%)

Q: And the “Patients reported with treatment-emergent AEs (TEAEs), number” value [9, 14]?
A: 18 patients

Q: What about the “Patients whose TEAEs resulted in death, percent” value [9, 14] of the same compound?
A: 11%

Q: And the “Patients with CTCAE Grade 3 or higher TEAEs, number” value [9, 14]?
A: 11 patients

Q: And the “Patients with CTCAE Grade 3 or higher TEAEs, percent” value [9, 14]?
A: 58%
